Screens from PubChem.
PfM18AAP inh-1: PfM18AAP inhibitors, malaria aminopeptidase, primary screen, biochemical, QFRET, recombinant enzyme. M18 aspartyl aminopeptidase (Plasmodium falciparum 3D7). H-Glu-NHMec fluorogenic cleavage. inhibition, % at 7.35 µM. 290,000 tested, 1.2% active;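 active means inhibition above the campaign mean inhibition over all tested compounds plus 3 SD, cut at about 28% in these data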;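 further: 0% = plate median of test compound wells and 100% = 2 mM ZnCl2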
CendR NRP1 mod: modulators of CendR peptide binding to NRP-1, primary screen, biochemical, fluorescence polarization, uHTS; Neuropilin-1 (Homo sapiens), O14786; FAM-RPARPAR peptide binding to NRP-1; inhibition, % at 25 µM; 360,000 tested, 0.85% active; AID 602438, 2012;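 active means inhibition or corrected inhibition above about 18%, plus a signal ratio from 0.5 to 1.5, limit read from the data, passing the limit was not always enough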
Arrestin-AP2 inh: inhibitors of beta-arrestin/AP2 binding, primary screen, biochemical, GPCR trafficking, flow cytometry. beta-arrestin 1 C-terminal peptide binding to AP2 beta2-adaptin appendage (human). FITC-arrestin peptide / GST-AP2 beads; AP2 beta2 appendage carries R879A mutation. inhibition, % at 10 µM. 340,000 tested, 0.31% active;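 active means inhibition above a set limit, near 3 SD of compounds lacking own fluorescence, cut at about 54% in these data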;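 further: plate controls were DMSO wells for no effect and 5 µM unlabelled arrestin peptide for full effect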
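System: GST-AP2 R879A glutathione beads. Medium: PBS with 0.05% Tween 20 and 0.1% BSA. Also added: FITC-arrestin peptide, 50 nM. Incubation: 12 min plus 1 h, RT. Measured by: high-throughput flow cytometry of beads, ex 488, em 535 nm. Evaluation: percent drop in bead-associated FITC signal.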
HTR2A ag: mouse Htr2a agonists via beta-arrestin recruitment, primary screen, cell-based, luminescence; AID 624169, 2012; 360,000 tested, 0.66% active; CHO-K1 mHTR2A beta-arrestin complementation; percent of 30 µM serotonin response; activation, % at 7.6 µM;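 active means activation above a run cutoff, the mean activation of all tested compounds plus 3 SD, cut at about 14% in these data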;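 further: 0% = plate median of compound wells and 100% = 30 µM serotonin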
Lipid droplet: inhibitors of hepatocyte lipid droplet formation, primary screen, imaging, high-throughput imaging, BODIPY stain. AML12 mouse hepatocytes, oleate lipid droplets. inhibition, % at 6.5 µM. 240,000 tested, 0.4% active;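 active means lipid droplet intensity inhibited by at least 50%, with more than 500 cells counted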
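Assay system: AML12 hepatocytes (mouse); Probe or stimulus: oleic acid at 100 µM to induce lipid droplet formation; Dosing: compound at 6.5 µM only; Schedule: compound with oleate, overnight; Detection: fluorescence imaging, 20x objective, two fields per well; Measure: % inhibition of lipid droplet signal.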
sPLA2-III inh: human group III sPLA2 inhibitors, primary screen, biochemical, QFRET, BODIPY PC-A2 liposome substrate | Group 3 secretory phospholipase A2 (Homo sapiens), Q9NZ20 | QFRET BODIPY PC-A2 liposome hydrolysis, fluorescence | inhibition, % at 12.2 µM | 370,000 tested, 0.56% active;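 active means inhibition above mean plus 3 SD of compounds lying within the high and low control bounds, cut at about 19% in these data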;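 further: 0% = median of test compound wells and 100% = no enzyme DMSO wells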
PfM18AAP inh-2: PfM18AAP inhibitors, malaria aminopeptidase, confirmation, biochemical, QFRET, recombinant enzyme, triplicate. shares compounds with PfM18AAP inh-1. inhibition, % at 7.35 µM. H-Glu-NHMec fluorogenic cleavage. 2,400 tested, 28% active;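 active means mean inhibition over replicate wells above the hit cutoff set for the earlier primary screen, cut at about 29% in these data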;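 further: 0% = median of test compound wells and 100% = 2 mM ZnCl2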
CTSL1 confirm: cathepsin L1 inhibitors, retest, confirmation, counter-screen for PFM18AAP inhibitor project, biochemical, QFRET, triplicate; shares compounds with PfM18AAP inh-1; purified cathepsin L1, Z-Leu-Arg-MCA fluorescence; inhibition, % at 5.96 µM; 2,400 tested, under 10 active; AID 2178, 2009;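 active means average inhibition across replicates above the hit cutoff set in the earlier primary screen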;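 further: 0% = median of test compound wells and 100% = Z-Phe-Ala-diazomethylketone 1 µM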
Target sequence (P07711 whole entry, looked up): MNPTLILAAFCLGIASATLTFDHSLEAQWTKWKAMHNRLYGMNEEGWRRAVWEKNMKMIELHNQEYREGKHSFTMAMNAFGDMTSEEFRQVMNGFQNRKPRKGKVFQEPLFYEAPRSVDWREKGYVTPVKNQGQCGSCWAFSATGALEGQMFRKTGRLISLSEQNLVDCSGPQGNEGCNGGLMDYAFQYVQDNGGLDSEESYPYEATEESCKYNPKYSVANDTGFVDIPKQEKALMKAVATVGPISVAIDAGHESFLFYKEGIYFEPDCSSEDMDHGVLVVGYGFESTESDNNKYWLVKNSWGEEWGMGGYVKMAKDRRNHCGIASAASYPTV
* marks the source's active call; other numbers are inactive results; x = not tested or not shown. An excerpt weighted towards active compounds, which were near 3.3% of everything screened.

SMILES | PfM18AAP inh-1 | CendR NRP1 mod | Arrestin-AP2 inh | HTR2A ag | Lipid droplet | sPLA2-III inh | PfM18AAP inh-2 | CTSL1 confirm
COc1ccc(CN2C(=O)c3ccnn3CC2(C)c2nnnn2-c2c(C)cccc2C)cc1 (stereo not given) | x | x | x | x | x | -3 | x | x
Cc1ccc(C(=O)NC2CCCCN(Cc3ccc(Cl)cc3)C2=O)c(C)c1 (stereo not given) | x | x | x | x | x | 0 | x | x
Cc1ccc2nc3c(cc(C(=O)NCc4ccco4)c(=N)n3C3CCCC3)c(=O)n2c1 | 38* | -10 | -11 | 4 | -15 | 3 | -30 | 3
Cc1ccc(-n2sc3ccccc3c2=O)cc1 | 66* | -11 | 0 | 6 | -2 | -5 | 76* | 6
CCCCOc1ccc(C(=O)N/C(=C/C=C/c2ccccc2)C(=O)NCCO)cc1 | 3 | 16 | 18 | 8 | -36 | -34 | x | x
COc1ccc(N/C=C2\C(=O)CCc3c2oc2cc(Cl)c(O)c(Cl)c32)cc1 | 23 | -168 | -22 | -8 | 17 | -2 | 10 | -2
Cn1c(C(=O)O)cnc1Sc1ncc(C(F)(F)F)cc1Cl | 2 | -7 | x | 1 | -15 | 4 | x | x
COc1ccc2nc(C)cc(SCC(=O)N/N=C/c3ccc(O)c(O)c3)c2c1 | 60* | -55 | -2 | -6 | 1 | -10 | 63* | -5
COCCNS(=O)(=O)c1ccc2c3c(cccc13)C(=O)N2C | 1 | -19 | 1 | 0 | 2 | 4 | x | x
N#Cc1cnc2ncnn2c1-c1ccccc1 | 56* | -14 | 4 | 5 | -20 | 2 | -23 | -6
O=C(C(=O)N1CCN(S(=O)(=O)c2ccccc2)CC1)c1cccc(C(F)(F)F)c1 | x | x | x | x | x | -4 | x | x
Cc1cc(NS(=O)(=O)c2ccc(NC(=O)CSc3nnc(-c4ccncc4)n3Cc3ccco3)cc2)nc(C)n1 | x | x | x | x | x | 1 | x | x
Cc1nc2c(C)cccn2c1C(=O)N/N=C/c1ccccc1[N+](=O)[O-] | 40* | 8 | 36 | 2 | -6 | 7 | -41 | -3
O=S(=O)(c1ccc(F)cc1)N1CCN(Cc2cc3c(cc2Br)OCCO3)CC1 | x | -1 | -7 | 4 | x | -8 | x | x
CCC(C)(C(=O)NC1CCCCC1)N(CC1CCCO1)C(=O)CNC(=O)c1ccccc1 (stereo not given) | 35* | -4 | 9 | 6 | -7 | -1 | -56 | -2
Oc1ccc(C2=Nn3c(nnc3-c3ccco3)SC2)cc1O | 75* | -47 | 6 | -6 | 15 | 3 | 60* | -1
O=C1/C(=C\c2cccc(O)c2O)SC(=S)N1Cc1ccccc1 | 58* | 0 | 1 | 8 | -1 | -8 | 20 | -3
COC(=O)c1ccc(NC(=O)CCOc2ccccc2)cc1 | -12 | -10 | -21 | -1 | -1 | 8 | x | x
CCOC(=O)[C@]12CCCC=C1N(Cc1ccccc1)C(=O)[C@H](CC(=O)NCCc1ccccc1OC)C2 | x | 5 | x | -5 | x | -4 | x | x
Cc1ccsc1-c1n[nH]c(=S)n1CC(C)C | 34* | 9 | 25 | 5 | 18 | 17 | -13 | 5
CC1=C(C(=O)N(C)C)CC(CC(=O)NCCN2CCOCC2)C(=O)N1Cc1ccc(C(C)(C)C)cc1 (stereo not given) | x | -6 | x | 5 | x | 7 | x | x
NNc1nc(-c2ccccc2Cl)nc2ccccc12 | 45* | 0 | 12 | 4 | 3 | -1 | -4 | -4
O=C1/C(=C\c2ccccn2)SC(=S)N1c1ccc(S(=O)(=O)Nc2nccs2)cc1 | 36* | -13 | 2 | 0 | -1 | -39 | -21 | 1
CCCC(C)c1nnc(NC(=O)C2CC(=O)N(CCc3ccc(F)cc3)C2)s1 (stereo not given) | 41* | 8 | 10 | 0 | -67 | -8 | -9 | 0
O=C(NNc1cc(Cl)ccc1Cl)c1cccs1 | 52* | -21 | -1 | 1 | -20 | 5 | 28 | -1
SMILES | PfM18AAP inh-1 | CendR NRP1 mod | Arrestin-AP2 inh | HTR2A ag | Lipid droplet | sPLA2-III inh | PfM18AAP inh-2 | CTSL1 confirm
Fc1ccc(N=c2ssnc2Cl)c(F)c1 | 32* | -8 | -11 | 3 | -25 | 3 | -46 | -1
O=C(COC(=O)c1cc(NS(=O)(=O)c2cccs2)ccc1O)Nc1ccccc1 | 8 | 8 | 25 | -4 | 4 | -23 | x | x
Cn1c(SCC(=O)c2ccc(O)c(O)c2)nnc1-c1cccs1 | 46* | -28 | -15 | -2 | x | -3 | 8 | 0
Cc1ccc(F)cc1C(=O)N1CCCC(c2nc(-c3cccs3)no2)C1 (stereo not given) | x | x | x | x | x | -4 | x | x
CN(C)C(=O)c1cn(-c2ccccc2)nc1-c1cc2ccccc2o1 | -9 | 3 | -10 | -1 | -9 | -3 | x | x
CC1CCCCN1S(=O)(=O)c1ccc2c(c1)CCN2C(=O)CCC(=O)O (stereo not given) | -18 | -4 | 9 | 1 | x | 6 | x | x
O=c1[nH]c2ccccc2c(O)c1O | 46* | 11 | -2 | -3 | -3 | -2 | 5 | -3
COc1cccc(/C=N/Nc2nnc(C)n2N)c1OCc1ccccc1Cl | 41* | 3 | 9 | 1 | -9 | -3 | -31 | 2
Cc1ccc(N(CC(=O)NC(C)C)C(=O)CCC(=O)Nc2nccs2)c(C)c1 | -3 | 7 | -9 | 5 | 14 | -8 | x | x
N#C/C(=C\c1ccc(-c2ccc([N+](=O)[O-])cc2)o1)C(=O)Nc1nc(-c2cccs2)cs1 | 15 | -19 | 0 | 3 | 18 | -3 | x | x
CCOC(=O)/C(=C/C=C1\Sc2ccccc2N1CC)C(C)=O | 43* | 138 | 52 | 0 | 6 | x | -37 | 0
O=C(CC[C@H]1O[C@@H](n2cnc3c(NC(=O)c4ccccc4)ncnc32)[C@H](O)[C@@H]1O)NCc1ccco1 | x | 1 | x | 2 | x | 0 | x | x
O=C1NC(c2cccs2)Nc2sc3c(c21)CCCC3 (stereo not given) | 13 | -21 | 4 | -3 | 0 | -8 | x | x
CC(C(=O)Nc1ccc2c(c1)OCCO2)N(C)CC(=O)Nc1ccccc1Br (stereo not given) | x | -5 | 0 | 5 | x | 6 | x | x
COc1ccc(/C=N/N=C(\N)c2nonc2N)cc1OC | 0 | 11 | 0 | 0 | -3 | -1 | x | x
